Some of the results follow. The source made the active and inactive calls.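 How the source made its calls, unless noted: active means mean inhibition over three repeats above a set limit taken from the earlier primary screen (cut at about 38% in these data); inactive means the rest.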
target: COUP transcription factor 2 (Homo sapiens) (UniProt P24468); test: retest of COUP-TFII reporter suppressors – cell-based, luciferase reporter, HEK293, triplicate, confirmation (AID 687008); conditions: HEK293 NGFI-A luciferase reporter, luminescence; at 8.5 µM; hits give high values;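 further: 100% = cells given the luciferase reporter alone without the COUP-TF2 vector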
Sequence (P24468 whole entry, looked up): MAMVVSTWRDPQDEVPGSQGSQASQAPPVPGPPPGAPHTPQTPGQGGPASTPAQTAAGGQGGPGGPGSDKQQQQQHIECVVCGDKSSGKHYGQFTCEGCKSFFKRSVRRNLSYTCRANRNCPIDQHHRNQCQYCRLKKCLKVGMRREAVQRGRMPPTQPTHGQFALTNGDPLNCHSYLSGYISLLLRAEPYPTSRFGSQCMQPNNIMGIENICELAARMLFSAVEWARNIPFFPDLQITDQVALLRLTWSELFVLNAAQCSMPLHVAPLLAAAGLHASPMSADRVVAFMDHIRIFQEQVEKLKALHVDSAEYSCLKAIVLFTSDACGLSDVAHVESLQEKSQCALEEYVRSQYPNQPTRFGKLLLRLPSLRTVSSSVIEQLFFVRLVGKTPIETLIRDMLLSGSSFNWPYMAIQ

SMILES	inhibition
CCCCn1c(SCc2ncc(-c3ccccc3)o2)nc2cc(S(N)(=O)=O)ccc21	14.4% (inactive)
CCN(CC)P(=O)(C(NC(=O)OC)C(F)(F)C(F)(F)C(F)(F)C(F)F)N(CC)CC (stereo unspecified)	14.8% (inactive)
Cc1ccccc1CS(=O)(=O)Cc1ccc(C(=O)Nc2ccc(Cl)cc2)o1	41.5% (active)
CCC(=O)Nc1ccc(C(=O)CSc2nnc(CNc3ccc(Cl)cc3)o2)cc1OC	17.3% (inactive)
O=C(c1cc(C(=O)N2CCN(c3ccc(F)cc3)CC2)cc([N+](=O)[O-])c1)N1CCN(c2ccc(F)cc2)CC1	46.7% (active)
Cc1ccc(OCC(=O)Nc2ccc(N3CCN(C(=O)c4ccco4)CC3)cc2)c(C)c1	24.3% (inactive)
Cc1ccc(-n2nc3c(=O)n(C(C)C(=O)NCc4ccc5c(c4)OCO5)nc(C)c3c2C)cc1 (stereo unspecified)	11.8% (inactive)
CCOC(=O)C1(CCOc2ccccc2)CCN(Cc2cc(OC)cc(OC)c2)CC1	9.24% (inactive)
N#CC(C#N)=CN=c1ccn(Cc2ccc(Cl)cc2Cl)cc1	9.12% (inactive)
CCc1ccc(-c2nc(SCC(=O)NC3CCCC3)n[nH]2)cc1	11.9% (inactive)
CN(CCc1ccccc1)C(=O)c1cccc(NC(=O)Cc2cccc(NC(=O)C3CCCN(C(=O)CCc4ccccc4)C3)c2)c1 (stereo unspecified)	15.9% (inactive)
COc1cc(/C=C/C(=O)n2cnc3ccccc32)cc(OC)c1OC	16.1% (inactive)
Cc1ccc(NC(=O)C2CC(=O)N(c3ccc4c(c3)OCCO4)C2)cc1S(=O)(=O)N1CCCCCC1 (stereo unspecified)	14.1% (inactive)

target: (Lyso)-N-acylphosphatidylethanolamine lipase (Mus musculus) (UniProt Q8VD66); test: mouse ABHD4 hydrolase blockers, triplicate – biochemical, fluorescence polarization, confirmation (AID 720658;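 active means mean inhibition across replicates above the hit cutoff set in the primary screen, cut at about 30% in these data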;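 further: 0% = wild-type ABHD4 with DMSO and 100% = catalytically dead S159A mutant with DMSO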); conditions: purified mABHD4, FP-Rh probe fluorescence polarization; at 8.92 µM; hits give high values
Sequence (Q8VD66 whole entry, looked up): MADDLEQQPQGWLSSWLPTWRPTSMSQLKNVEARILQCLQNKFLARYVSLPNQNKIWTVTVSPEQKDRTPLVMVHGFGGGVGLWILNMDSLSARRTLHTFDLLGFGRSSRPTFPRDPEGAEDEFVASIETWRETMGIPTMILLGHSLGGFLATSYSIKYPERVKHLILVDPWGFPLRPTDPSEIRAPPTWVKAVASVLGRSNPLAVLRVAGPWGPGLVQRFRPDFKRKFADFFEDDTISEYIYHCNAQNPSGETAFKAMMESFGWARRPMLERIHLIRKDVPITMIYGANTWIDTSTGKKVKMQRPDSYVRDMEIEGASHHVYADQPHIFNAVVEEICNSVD
Outline: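 Material: Wild-type mouse ABHD4 | Compound: Single nominal compound dose 8.92 µM, 0.89% DMSO final | Measured by: Fluorescence polarization, excitation 525 nm, emission 598 nm | Incubation: 45 min compound pretreatment plus 60 min FP-Rh labeling, 25 °C | Measure: Percent inhibition scaled between wild-type DMSO and S159A mutant wells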

SMILES	inhibition
O=C(COC(=O)c1ccc(O)cc1O)c1ccc2c(c1)OCCO2	40.2% (active)
Cc1cc2ccccc2n1CCNC(=O)COc1ccc2ccccc2c1	1.54% (inactive)
CCOc1cc(/C=C2/N=C(c3ccc(C(C)(C)C)cc3)OC2=O)cc(Cl)c1OS(C)(=O)=O	18.8% (inactive)
COc1cc(C(=O)Nn2c(O)c(C3=c4ccccc4=NC3=O)sc2=S)ccc1O	77.4% (active)
NC(N)=N/N=C/c1ccc(OCc2ccc(Cl)cc2Cl)cc1	46.2% (active)
CCCCCCSc1ccc(-c2nc3ccc(Cl)cn3c2NCc2ccccc2)cc1	5.45% (inactive)
Cc1cccc(-n2cnc(C(=O)NNC(=S)Nc3ccccc3)c2)n1	57.2% (active)
O=C(O)c1ccccc1/C=N/Nc1ccc(S(=O)(=O)Nc2ccc(Cl)cc2)cc1[N+](=O)[O-]	50.4% (active)

From PubChem BioAssay
